Drawing on ChEMBL document CHEMBL4513216, “Probing the Open Global Health Chemical Diversity Library for Multistage-Active Starting Points for Next-Generation Antimalarials” (ACS Infect Dis, 2020), this text covers cytotoxicity for 72 molecules.

The nature of the series: Toxicity liver stage against HepG2, at 10uM. As to conditions: human, HepG2-A16-CD81EGFP cells; read-out: INHIBITION
The format is cell-based. Also noted: test concentration 10 uM, cell line HepG2-A16-CD81EGFP. The gist of the method: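 Uninfected HepG2-A16-CD81EGFP cells, 3 × 10^3 per well, 1536-well, plated on prespotted compound at 10 μM final, parasite-free screening media added to match infected plates; puromycin 10 μM positive, DMSO 0.5% negative; run in parallel with 48 h PbLuc assay at 37 °C, 5% CO2; viability by CellTiter-Glo luminescence, normalized to controls.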
For `CCN(CC)c1ccc(CNC(=O)c2ccc(=O)[nH]n2)cn1`, the cytotoxicity at 10 µM came out at 4.16%. For `CSCC[C@@H](CO)n1ccnc1-c1ccncc1`, the cytotoxicity at 10 µM was found to be 7.21%. In the case of `O=C(NCCCO)c1cc(-c2cc[nH]n2)n2ccccc12`, the cytotoxicity at 10 µM was 14.3%.

For `COc1cc(Cl)ccc1C(=O)N1CCCC(c2cc(C)[nH]n2)C1` (configuration not stated), the cytotoxicity at 10 µM was determined as 72.5%. The same measure for `O=C(c1ccccc1)N1CCC2(CC1)CNc1c(F)cccc12`: 7.33%. The same measure for `CC(=O)N1CCCC1c1cncc(Oc2ccc(F)cc2)n1` (configuration not stated): -15.8%; for `CSCc1noc(Cn2ncn3cccc3c2=O)n1`: 4.44%; for `Clc1ccc(C(CNCc2cccnc2)n2cccn2)cc1` (configuration not stated): -5.07%. For the molecule `CN1CCCCC1c1ncc2c(n1)CCN(Cc1ccc(F)cc1)C2` (configuration not stated), the cytotoxicity at 10 µM was -17.6%. The result for `Cc1ccccc1OCC(=O)N1CCCC(CNS(C)(=O)=O)C1` (configuration not stated) reads 2.07%.

Take `CC(C)(O)CSCCNCc1ccc(Cl)c2cccnc12`: the cytotoxicity at 10 µM is -8.87%. The result for `Cc1nc(N2CCCC2)ccc1NCc1ccccn1` reads 5.13%; that for `COc1ccc(CN2CCN(Cc3nccn3C)C(C)C2)cc1F` (configuration not stated), 2.42%; that for `CCn1nc(CNC(=O)C2CCCN(CC(N)=O)C2)c2ccccc21` (configuration not stated), -9.65%. `COCCN1CCC(C(=O)N(C)Cc2c[nH]c3ccc(C)cc23)C1` (configuration not stated): the cytotoxicity at 10 µM is -13.2%. For the molecule `Cc1cnc(CN(C)C2CCN(Cc3nc4ccccc4o3)C2)o1` (configuration not stated), the cytotoxicity at 10 µM was -19.4%. The result for `Cc1nc(C2CCCN(C(=O)CO)C2)cc(N2CCOCC2)n1` (configuration not stated) reads -12.9%.

Take `Cc1csc(N2CCCN(C(=O)c3ccoc3C)CC2)n1`: the cytotoxicity at 10 µM was -8.45%. With `CNC(=O)NC(=O)C(NCc1ccccc1)c1ccccc1` (configuration not stated), the cytotoxicity at 10 µM is -52.9%. `Cc1ccc(NC2CCN(C(=O)CCc3ccccc3)CC2)nn1`: the cytotoxicity at 10 µM was -10.5%. As to `Cc1nc(C)n(CC2CCCN(CC(=O)Nc3cccnc3)C2)n1` (configuration not stated), the cytotoxicity at 10 µM is -4.84%. The same measure for `Cc1nc(Nc2ccccn2)cc(C2CCCN2Cc2ncc[nH]2)n1` (configuration not stated): -3.11%; for `O=C(Cn1ccc2ccccc21)NC[C@@H]1CCCN2CCCC[C@H]12`: -4.16%; for `c1ccc(-c2ncc(CNC3CCc4ncnn4C3)cn2)cc1` (configuration not stated): -0.722%. The result for `COc1cccc2[nH]cc(CCNC(=O)N3CCC[C@H]3CO)c12` reads -12.6%; that for `CCc1nc(C2CCCN2C(=O)CCc2c(C)noc2Cl)no1` (configuration not stated), -7.07%; that for `CCN(Cc1nccn1C)C(=O)c1ccc(NCc2cnn(C)c2)nc1`, 0.82%. Turning to `Cc1nc(CN2CCCn3c(nc(Cn4ccnc4)cc3=O)C2)cs1`, the cytotoxicity at 10 µM was -5.67%.

Regarding `Cc1noc(C)c1CN1C[C@H](OCC2CC2)[C@H]2COC[C@H]21`, the cytotoxicity at 10 µM was -5.78%. Consider `O=C(c1ccno1)N1CCC2(CC1)C(=O)N(CC1CC1)c1ccccc12`, for which the cytotoxicity at 10 µM was 7.85%. `O=C1CC[C@H]2[C@H](CCN2C(=O)c2ccc[nH]2)N1CCN1CCOCC1`: the cytotoxicity at 10 µM was 3.3%. The same measure for `Cn1c(C(F)(F)F)nn(CCNC(=O)c2nc3ccccc3s2)c1=O`: 1.79%; for `COc1cccc(-n2nnc(C(=O)N3CCN(C(C)=O)CC3)c2C)c1`: -13.2%. The result for `CCOc1ccc(CSC(C)c2nc(C)no2)nc1` (configuration not stated) reads -9.32%; that for `CC(C)c1ncc(C(=O)N2CCOCC2CC(=O)c2ccco2)s1` (configuration not stated), 5.08%; that for `CN(C)C[C@@H]1CN(C2CCN(c3ccc(Cl)cc3)CC2)C[C@@H]1CO`, -9.14%.

As to `C/N=C1\c2cc3cc(OC)ccc3n2CCN1C`, the cytotoxicity at 10 µM is -10.1%.

For `CSCCc1n[nH]c2c1CN(S(=O)(=O)c1c(C)nn(C)c1C)CC2`, the cytotoxicity at 10 µM is 7.66%. `COc1ccc(Oc2ncccc2NC(=O)N2CC[C@H](O)C2)cc1`: the cytotoxicity at 10 µM is 1.7%. For `CNC(=O)c1c[nH]nc1C1CCCN1c1ncccn1` (configuration not stated), the cytotoxicity at 10 µM is 10%. On to `COc1ccnc(N(C)Cc2ccco2)n1`, for which the cytotoxicity at 10 µM was found to be 14%.

Consider `CCC(C)NC(=O)CCn1ccc(C)n1` (configuration not stated), for which the cytotoxicity at 10 µM is -0.634%. As to `Cc1ccc(CN2CCc3[nH]nc(C(=O)N(C)C)c3C2)s1`, the cytotoxicity at 10 µM is -7.55%.

Consider `CCOc1ccc(C#N)cc1NCC(=O)NC(=O)NC`, for which the cytotoxicity at 10 µM is -8.35%. Consider `COc1cccc(C(=O)N2CCOCC2CN(C)C)c1OC` (configuration not stated), for which the cytotoxicity at 10 µM is -4.03%. For the molecule `CC(C)=CCS(=O)(=O)Cc1ccn(-c2cccc(F)c2)n1`, the cytotoxicity at 10 µM came to 6.37%. With `Cc1nc(S(=O)(=O)NCCC(=O)NCc2ccsc2)cn1C`, the cytotoxicity at 10 µM amounted to 3.68%. As to `COC(=O)CNC(=O)C12CCC(=O)N1c1cc(Cl)ccc1S2` (configuration not stated), the cytotoxicity at 10 µM was -0.748%. The result for `N#Cc1cccc(CN(CC(=O)N2CCCC2)CC2CCCO2)c1` (configuration not stated) reads -5.52%; that for `CCOc1ccnc(N2CCCN(C(=O)c3cc[nH]c3C)CC2)n1`, 0.893%; that for `Cc1ccc(CNCc2nnc3n2CCCC3C(F)(F)F)s1` (configuration not stated), 20.7%. The result for `Cc1nn(C)c(C)c1C1SCC(=O)Nc2c1c(O)nn2C(C)C` (configuration not stated) reads -6.82%; that for `COc1ccc(Br)cc1Cn1nc(C(N)=O)ccc1=O`, 8.09%. The result for `O=C(CCOc1ccccc1F)N1CCCC(n2cncn2)C1` (configuration not stated) reads -1.22%; that for `Cc1nccn1CCCC(=O)N1CCC(N(C)c2cccnn2)CC1`, -13.4%; that for `Cc1nc(N2CCCC2)nc2c1CCN(C(=O)CC1CCCC1)CC2`, 0.457%. Turning to `O=C(CCNc1ncccn1)N1CCCN(c2nccs2)CC1`, the cytotoxicity at 10 µM is -14.3%.

On to `CCCNC(=O)c1sc(Nc2ccc(Cl)cn2)nc1C`, for which the cytotoxicity at 10 µM was -15.2%. Take `Cc1cnc(N2CCc3onc(COc4cccnc4)c3C2)nc1`: the cytotoxicity at 10 µM is -111%.

In the case of `O=C(c1ccoc1)N1CCOC2(COCCN(c3ncccn3)C2)C1` (configuration not stated), the cytotoxicity at 10 µM is -98.4%. In the case of `CCN(C)S(=O)(=O)N1CCCC(c2cccc(C(=O)O)c2)C1` (configuration not stated), the cytotoxicity at 10 µM was 0.91%. For `CCCN(CCC)CCNc1c(-c2ccccc2)c(=O)c1=O`, the cytotoxicity at 10 µM is -82.1%. The result for `CCn1cc(NC(=O)C2CCC(=O)N2Cc2ccc(C)o2)cn1` (configuration not stated) reads -2.92%.

In the case of `c1ccc(CN2CCC(NCCSc3cnn[nH]3)C2)cc1` (configuration not stated), the cytotoxicity at 10 µM was determined as 1.12%. As to `CCSc1cc(C(=O)NC2CCN(C(=O)c3ccccc3)CC2)ccn1`, the cytotoxicity at 10 µM amounted to 13.5%.

In the case of `COc1c(CNC2(c3ccc(Cl)cc3)CCC2)c(C)nn1C`, the cytotoxicity at 10 µM is 4.22%. The result for `COCCN1CCCC12CCCN(c1nncs1)C2` (configuration not stated) reads 9.79%; that for `Cn1cccc1C(=O)N[C@@H]1CN(Cc2cccs2)[C@@H]2COC[C@@H]21`, 8.88%.

Turning to `CO[C@@H]1CCN(Cc2cccs2)[C@H]1Cc1ccncc1`, the cytotoxicity at 10 µM was -73.4%. The result for `CCS(=O)(=O)NC[C@]12COC[C@H]1CN(Cc1ccsc1)C2` reads 6.37%; that for `CCCN1C[C@H](NC(=O)c2ccccc2F)[C@@H](c2ccc(OC)cc2)C1`, -41.8%; that for `COCCO[C@H]1CCN(Cc2cccs2)[C@H]1Cc1cccnc1`, -2.23%.
